The values that follow come from ChEMBL document CHEMBL5034042 (ACS Med Chem Lett, 2022).

Experiment [1] deals with T1, Trace amine-associated receptor 1 (Homo sapiens, UniProt Q96RJ0).
T1 sequence (Q96RJ0 whole entry): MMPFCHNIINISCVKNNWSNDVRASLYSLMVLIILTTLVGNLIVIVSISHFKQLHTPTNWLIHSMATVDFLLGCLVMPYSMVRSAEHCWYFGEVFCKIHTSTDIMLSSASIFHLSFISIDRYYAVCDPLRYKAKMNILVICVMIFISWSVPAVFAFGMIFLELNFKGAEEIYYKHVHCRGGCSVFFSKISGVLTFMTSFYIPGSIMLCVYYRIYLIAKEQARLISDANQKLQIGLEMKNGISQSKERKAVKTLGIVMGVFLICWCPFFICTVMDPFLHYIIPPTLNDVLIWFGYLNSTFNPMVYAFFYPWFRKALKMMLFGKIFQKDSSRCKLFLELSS
In words: Agonist activity at recombinant human TAAR1 expressed in CHO-K1 cells assessed as increase in intracellular cAMP incubated for 30 mins by HTRF analysis. In kind it is functional, cell-based. A digest of the protocol:
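Human TAAR1 agonism was measured in a single study under identical conditions.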
For orientation: TR-FRET usually uses a lanthanide donor and a delayed reading to cut background.

The target of experiment [2] is T2, Trace amine-associated receptor 1 (Homo sapiens) (UniProt Q96RJ0).
T2 sequence (whole entry): T1 sequence (Q96RJ0 whole entry)
Nature of the experiment: Agonist activity at recombinant human TAAR1 expressed in CHO-K1 cells assessed as maximal increase in intracellular cAMP incubated for 30 mins by HTRF analysis relative to control. The class given is functional, cell-based. The settings on record: filed as agonist. The procedure, abridged:
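Maximal response (Emax) is expressed relative to a p-tyramine control applied to each plate. Values were run in triplicate under identical conditions in a single study and are reported as mean ± SEM (n = 3).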

As usually defined, the EC50 is the midpoint of the concentration-response curve. One may read the Emax as the greatest response seen or fitted, relative to the assay's reference. Take `NCC(O)c1ccc(O)c(O)c1` (configuration not stated): the EC50 in experiment [1] worked out at 12.2 µM. Also, the Emax in experiment [2] is 99%.

Turning to `COc1cc(CCN)ccc1O`, the EC50 in experiment [1] was 0.308 µM. For the same molecule, the Emax in experiment [2] came out at 101%.

With `NCCc1ccc(O)c(O)c1`, the Emax in experiment [2] came out at 97%.

In the case of `NCC1OCCCc2ccsc21` (racemic), the EC50 in experiment [1] was 0.065 µM. For the same molecule, in experiment [2], the maximum response (Emax) was determined as 111%.

In the case of `NCCc1ccc(Oc2ccc(O)cc2)c(I)c1`, in experiment [1], the EC50 was found to be 0.225 µM. In addition, the maximal response (Emax) in experiment [2] was 105%.

Turning to `NCCc1ccc(O)cc1` [TYRAMINE], in experiment [1], the EC50 was 0.076 µM. Further, the maximum response (Emax) in experiment [2] was determined as 111%.

Take `CNC[C@@H]1OCCc2sccc21`: the EC50 in experiment [1] was 0.113 µM. In addition, in experiment [2], the Emax came to 110%.

In the case of `CNC[C@]1(C)OCCc2ccsc21`, in experiment [1], the EC50 is 45.7 µM. In addition, the Emax in experiment [2] was 95%.

Take `c1cc2c(s1)[C@H](CN1CCCC1)OCC2`: the EC50 in experiment [1] came out at 7.2 µM. For the same molecule, the Emax in experiment [2] was determined as 113%.

On to `CNCC1OCCCc2ccsc21` (racemic), for which, in experiment [1], the EC50 stood at 0.321 µM. Further, the maximal effect (Emax) in experiment [2] was 113%.

For the molecule `NCCc1cccs1`, the concentration giving a half-maximal response (EC50) in experiment [1] amounted to 0.0083 µM. The Emax in experiment [2] was determined as 113%.

Take `CNC[C@H](O)c1ccc(O)cc1`: the EC50 in experiment [1] is 4.73 µM. Further, in experiment [2], the maximal effect (Emax) was 113%.

As to `CNCC1OCCc2cscc21` (configuration not stated), the concentration giving a half-maximal response (EC50) in experiment [1] amounted to 0.29 µM. Moreover, in experiment [2], the Emax came out at 112%.

As to `NCCc1c[nH]c2ccccc12` [TRYPTAMINE], the EC50 in experiment [1] was 2.21 µM. Also, the maximal response (Emax) in experiment [2] stood at 102%.

On to `NCCc1cccc(O)c1`, for which the EC50 in experiment [1] came out at 0.339 µM. Also, the Emax in experiment [2] amounted to 109%.

Consider `NC[C@H](O)c1ccc(O)cc1`, for which, in experiment [1], the concentration giving a half-maximal response (EC50) came out at 1.57 µM. In addition, the maximum response (Emax) in experiment [2] turned out to be 116%.

`NCC[C@@H]1OCCc2ccsc21`: the 50% effective concentration (EC50) in experiment [1] is 0.233 µM. Further, the Emax in experiment [2] came out at 105%.

Regarding `CNCCc1ccccc1`, the EC50 in experiment [1] is 0.151 µM. In experiment [2], the Emax is 111%.

Take `NCCc1c[nH]c2ccc(O)cc12` [SEROTONIN]: the EC50 in experiment [1] was 35.1 µM. Further, the maximal effect (Emax) in experiment [2] amounted to 75%.

For `NC[C@@H](O)c1ccc(O)cc1`, the EC50 in experiment [1] was 4.11 µM. In addition, the Emax in experiment [2] came to 108%.

With `NC[C@@H]1OCCc2ccsc21`, the EC50 in experiment [1] is 0.0035 µM. Moreover, the Emax in experiment [2] is 110%.

`NCCc1ccsc1`: the EC50 in experiment [1] worked out at 0.025 µM. The maximum response (Emax) in experiment [2] worked out at 112%.

In the case of `NCCc1ccccc1` [PHENETHYLAMINE], the EC50 in experiment [1] was 0.015 µM. Also, the maximal response (Emax) in experiment [2] stood at 111%.

In the case of `CN(C)C[C@@H]1OCCc2ccsc21`, the EC50 in experiment [1] came out at 0.203 µM. Besides, the maximum response (Emax) in experiment [2] worked out at 112%.
